In ChEMBL document CHEMBL2429802, “Cytotoxic oxepinochromenone and flavonoids from the flower buds of Rosa rugosa” (J Nat Prod, 2013):

Tests used:
Assay type in all cases: functional, cell-based
MCF7 = assay: Cytotoxicity against human MCF7 cells assessed as growth inhibition after 72 hrs by MTT assay; details: MCF7, 72 h
Method in brief: (§1)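 2500 cells per well seeded in MEM medium and incubated 24 h. Medium then replaced with fresh medium containing compound at 100 to 1.5625 μM (six 2-fold dilutions). OD595 read after MTT on control wells at 0 and 72 h and on treated wells at 72 h. IC50 taken as the concentration inhibiting 50% of cell growth. Paclitaxel served as positive control.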

NB-4 = assay: Cytotoxicity against human NB4 cells assessed as growth inhibition after 72 hrs by MTT assay; details: NB-4, 72 h; method in brief: as §1
[1] = Cytotoxicity against human SH-SY5Y cells assessed as growth inhibition after 72 hrs by MTT assay; method in brief: as §1
PC-3 = assay: Cytotoxicity against human PC3 cells assessed as growth inhibition after 72 hrs by MTT assay; details: PC-3, 72 h; method in brief: as §1
A549 = assay: Cytotoxicity against human A549 cells assessed as growth inhibition after 72 hrs by MTT assay; details: A549, 72 h; method in brief: as §1

Row | Compound | IC50 (MCF7) [µM] | IC50 (NB-4) [µM] | IC50 [1] [µM] | IC50 (PC-3) [µM] | IC50 (A549) [µM]
1 | COc1cc2c(=O)cc(-c3ccc(O)c(O)c3)oc2c(C(C)=O)c1OC | 2.8 | 3.6 | 4.3 | 8.4 | 1.2
2 | CC(=O)O[C@H]1C(=O)[C@@]2(C)[C@H]([C@H](OC(=O)c3ccccc3)[C@]3(O)C[C@H](OC(=O)[C@H](O)[C@@H](NC(=O)c4ccccc4)c4ccccc4)C(C)=C1C3(C)C)[C@]1(OC(C)=O)CO[C@@H]1C[C@@H]2O [PACLITAXEL] | – | – | 0.2 | – | –
3 | COC(=O)c1cc(O)cc2oc(-c3ccc(OC)cc3)cc(=O)c12 | 2.3 | 2.2 | 2.5 | 4.8 | 6.7
4 | O=C(OC[C@H]1O[C@@H](Oc2c(-c3ccc(O)cc3)oc3cc(O)cc(O)c3c2=O)[C@H](O)[C@@H](O)[C@@H]1O)c1ccc(O)cc1 | 7.3 | 4.7 | 8.2 | > 10 | > 10
5 | COc1ccc([C@@H]2COc3cc(OC)c(O)cc3[C@H]2O)cc1 | > 10 | > 10 | > 10 | > 10 | > 10
6 | COc1cc2c(cc1OC)[C@@H](O)[C@H](c1ccc(O)cc1)CO2 | > 10 | > 10 | > 10 | > 10 | > 10
7 | COC(=O)[C@@]1(O)c2c(oc(-c3ccc(O)cc3)cc2=O)OC=C[C@@H]1O | > 10 | > 10 | > 10 | 6.8 | 7.2
8 | COc1ccc2c(c1CCO)O[C@@H](c1ccc(O)cc1O)CC2 | > 10 | > 10 | > 10 | > 10 | > 10
9 | COc1cc(/C=C/Cc2ccc(O)c(OC)c2OC)cc2c1OCO2 | > 10 | > 10 | > 10 | > 10 | > 10
10 | COc1c(O)ccc(C/C=C/c2ccc3c(c2)OCO3)c1OC | > 10 | > 10 | > 10 | > 10 | > 10
